MT stabilize HCS: microtubule stabilizers in HeLa cells, primary screen, imaging, high-content imaging | HeLa tubulin immunostaining HCS, 24 h; share of cells brighter than vehicle mean+2SD | % tubulin-high responders, % at 10 µM | actives 0.83% (n = 200,000) | AID 2205, 2009;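 active means plate Z-score above 3 for both tubulin-high and condensed-nucleus cell shares, with cell loss under 80%, at 10 µM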;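 further: anti alpha tubulin signal scored within the nucleus-defined area of each cell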
b-catenin transl: modulators of beta-catenin nuclear translocation, primary screen, imaging, HeLa cells, immunofluorescence, high-content | AID 1665, 2009 | nuclear translocation activity, % at 5 µM | actives 0.3% (n = 190,000);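 active means nuclear translocation activity above 50% at 5 µM, with a well cell count of 50 or more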;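 further: per-cell ratio of nuclear to cytoplasmic median beta-catenin stain intensity; plate controls were DMSO negative control for no effect and GSK-3 inhibitor IX positive control for full effect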
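System: HeLa cells, endogenous beta-catenin; compound dosing: 5 µM primary single dose, 0.1% DMSO, 0.02–20 µM confirmation series; incubation: 24 h compound exposure at 37°C, 5% CO2; signal: beta-catenin immunofluorescence imaging with DAPI; evaluation: % activation, nuclear-to-cytoplasmic median beta-catenin signal ratio per cell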
HSV augment: enhancers of HSV replication in host cells, fold increase, host cell viability. HSV replication augmentation in cells. maximum fold increase. actives 0.005% (n = 220,000); in the data active means maximum fold increase above about 1.5; tested in PC3 cells
L major viab: Leishmania major promastigote growth inhibition, primary screen. Leishmania major promastigotes, resazurin fluorescence viability. inhibition, % at 10 µM. actives 9% (n = 200,000). AID 1063, 2008; in the data active means inhibition above about 50%;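 further: promastigotes grown with compound for 44 hours at 28 °C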
Dynein cargo inh: inhibitors of GR-EGFP nuclear translocation, primary screen, dynein cargo transport inhibitor project, imaging, high-content, 3617.4 mouse cells; actives 0.47% (n = 220,000); AID 1381, 2008; test concentration mostly 20 µM; stimulated with dexamethasone, 1 µM; stronger effect = lower value; z-score, hits read low;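 active means plate z-score of nuclear minus cytoplasmic receptor signal below a set negative limit, without overly bright fluorescence or cell loss, cut at about -3.5 in these data, passing the limit was not always enough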;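 further: z-score of nuclear minus cytoplasmic ring GR-EGFP intensity difference per well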
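medium = tetracycline-free induction medium containing charcoal-stripped FBS | probe or stimulus = dexamethasone, 1.0 µM final | timing = 48 h induction, then 1 h compound, then 30 min agonist, 37 °C | detection = automated 10x imaging of fixed Hoechst-stained cells | read-out basis = nuclear versus cytoplasmic GR-EGFP signal, averaged per well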
The depositor's hits bear a star; i = inactive; nt = no result shown. This is a sample that favours compounds with a hit; in the whole collection about 8.9% have one here.

SMILES	MT stabilize HCS	b-catenin transl	HSV augment	L major viab	Dynein cargo inh
Cc1ccc(CN=C(Nc2ccccc2)NC2CCCCC2)cc1	3.7	-3.0	i	59.7*	-0.822
O=C(N/N=C/c1cc(Br)ccc1O)c1ccncc1	nt	2.9	i	nt	-0.644
Oc1cc2c(cc1C(c1ccc(Br)cc1)N1CCCC1)OCO2 (stereo unspecified)	1.6	-1.9	i	72.9*	-1.79
COc1ccc(-c2cc(C(=O)N/N=C/c3ccc(OC)c(COCC(F)(F)C(F)F)c3)c3ccccc3n2)c(OC)c1	2.5	-1.2	i	48.5	-1.3
Cc1c(NS(=O)(=O)c2ccc(N(C)C3CCCCC3)c([N+](=O)[O-])c2)c(=O)n(-c2ccccc2)n1C	3.6	0.0	i	50.5*	-0.055
COc1ccc(S(=O)(=O)N2CCC(C(=O)N3CCc4ccccc4C3)CC2)cc1Cl	2.3	-12.2	i	96.4*	-0.0719
O=C1OCCN1/N=C/c1ccc([N+](=O)[O-])o1	2.2	nt	i	93.3*	0.892
O=C(NCCCn1ccnc1)c1cc(-c2ccncc2)nc2ccccc12	2.5	0.9	i	-4.1	-0.0149
CCCN(Cc1cc2cc(OC)ccc2[nH]c1=O)C(=O)c1ccncc1	13.0*	-0.4	i	11.7	-0.683
O=C(CCCSc1nc2ccccc2[nH]1)NCc1ccco1	2.9	-0.7	i	-2.5	-0.543
COc1ccc(Nc2nc(N)nc(CSc3nc(C)cc(C)n3)n2)cc1	3.0	-1.3	i	0.6	0.381
Cc1ccc(NC(=O)CNC2CCS(=O)(=O)C2)cc1C (stereo unspecified)	2.2	-4.5	i	-10.5	-0.568
Cc1cc(N2CCN(C)CC2)nc2ccc(NC(=S)NCCCN3CCc4ccccc4C3)cc12	1.9	-0.7	i	100.4*	-0.483
CC(C)(CO)Nc1nc(Nc2ccccc2)nc(Nc2ccccc2)n1	3.6	-2.5	i	74.5*	0.786
Cc1ccc(Cl)cc1NC(=O)c1ccc(NC(=O)CCC(=O)O)cc1	2.4	nt	i	53.4*	-0.781
COc1cc2cc(C)c3nnc(SCC(=O)Nc4cc(C)on4)n3c2cc1OC	1.1	0.8	i	15.9	2.58
O=C(NC1CCCC1)C(c1ccc(F)cc1)N(Cc1ccccc1Cl)C(=O)CCl (stereo unspecified)	2.5	4.8	i	98.2*	-0.296
O=C(CO/N=C/c1ccc(OC(F)F)cc1)NCc1ccco1	4.3	-5.4	i	-0.7	-0.696
Cc1ccnc(SCc2cc(=O)c(OC(=O)c3ccco3)co2)n1	1.9	-0.5	i	-6.2	0.221
COc1ccc(N(C=O)C(=S)SC)cc1	nt	-0.5	i	nt	-3.09
CC(=O)N1CCC(=NNc2ccnc3cc(Cl)ccc23)CC1	2.9	4.1	i	85.8*	2.78
COc1cc(/C=N/NC(=O)COc2c(C)cc([N+](=O)[O-])cc2C)ccc1OC(=O)c1ccccc1Br	1.6	-0.8	i	72.8*	-0.518
COCCn1c(C)cc(C(=O)COC(=O)c2ccc([N+](=O)[O-])o2)c1C	4.7	0.7	i	74.7*	1.11
O=C1OCC2=C1C(c1ccc(F)cc1)c1cc3c(cc1N2)OCO3 (stereo unspecified)	6.9	74.3*	i	4.4	0.431
COc1ccccc1NS(=O)(=O)c1cccc(NC(=O)Nc2ccccc2)c1	5.7	-1.7	i	99.3*	-0.676
CCCOC(=O)c1ccc(NC(=O)c2cc(Cl)ccc2OC)cc1	9.4	1.0	i	-8.2	-0.677
Cc1ccc([N+](=O)[O-])c(OCCCN2CCCCCC2)c1	3.3	-3.4	i	98.5*	0.659
CC(C)[C@H](NS(=O)(=O)c1ccc2c(c1)OCCO2)C(=O)OCC(=O)Nc1cccc(Cl)c1Cl	3.7	0.5	i	5.0	0.837
COCCCN(C(=O)Cc1ccc(Cl)c(Cl)c1)c1c(N)n(Cc2ccccc2)c(=O)[nH]c1=O	nt	-0.9	i	nt	2.09
CN(C)c1ccc(C(=O)c2ccccc2C(=O)O)cc1[N+](=O)[O-]	2.8	-1.1	i	2.8	0.529

Source: PubChem (several laboratories)
